Common to all, as to type: functional, cell-based
Assay [1] concerns T-cell. Description: Induction of IL4 production in C57BL/6 mouse natural killer T cells after 48 hrs by cytometric bead array. A digest of the protocol: (§1)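 Spleen cells (approx. 4 × 10⁵) from female C57BL/6 mice aged 6–8 weeks were cultured 48 h at 37 °C in humidified 5% CO₂. Medium was RPMI 1640 with 10% heat-inactivated FCS, 2 mM L-glutamine, penicillin/streptomycin and 10 mM Hepes, plus glycolipid at 2, 20 or 200 ng/mL. Supernatant IFN-γ, IL-4 and IL-13 were read by cytometric bead array with PE detection, interpolated from standard curves. Values are means of three wells.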

Assay [2] concerns T-cell. Description: Induction of IFN-gamma production in C57BL/6 mouse natural killer T cells upto 200 ng/ml after 48 hrs by cytometric bead array relative to KRN7000. A digest of the protocol:
as §1

In assay [3] the test system is T-cell. The assay is described as follows: Induction of IL13 production in C57BL/6 mouse natural killer T cells after 48 hrs by cytometric bead array. In a few lines:
as §1

Assay [4] deals with T-cell. The assay is described as follows: Induction of IFN-gamma production in C57BL/6 mouse natural killer T cells after 48 hrs by cytometric bead array. A digest of the protocol: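 Spleen cells (about 4 × 10⁵) from female C57BL/6 mice aged 6–8 weeks, in RPMI 1640 with 10% heat-inactivated FCS, glutamine, antibiotics and Hepes, at 37 °C in 5% CO₂. Cells were stimulated with glycolipid at 2, 20 or 200 ng/mL for 48 h. Supernatant IFN-γ was measured by cytometric bead array on FACS against a kit standard curve. Mean of three wells.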

Assay [5] deals with T-cell. Description: Induction of IL4 production in C57BL/6 mouse natural killer T cells at 2 ng/ml after 48 hrs by cytometric bead array. In a few lines: as §1
For assay [6], the system named is T-cell. The assay is described as follows: Induction of IL13 production in C57BL/6 mouse natural killer T cells at 2 ng/ml after 48 hrs by cytometric bead array. A digest of the protocol: as §1

Each structure is given as a SMILES string. Active and inactive are the calls of the source. The rule behind the calls is not given here.

In the case of `CCCCCCCCCCCCCC[C@@H](O)[C@@H](O)[C@H](CO[C@H]1O[C@H](CO)[C@H](O)[C@H](O)[C@H]1O)NS(=O)(=O)c1ccccc1C`, the outcome in the assay on T-cell [1] and in the assay on T-cell [3] was Active. Also, the result with T-cell [2] was inactive.
For the compound `CCCCCCCCCCCCCCCCCC(=O)N[C@@H](CO[C@H]1O[C@H](CO)[C@H](O)[C@H](O)[C@H]1O)[C@H](O)[C@H](O)CCCCCCCCCCCCCC`, in the assay with T-cell [4], the outcome was Active.
For the compound `CCCCCCCCCCCCCC[C@@H](O)[C@@H](O)[C@H](CO[C@H]1O[C@H](CO)[C@H](O)[C@H](O)[C@H]1O)NS(=O)(=O)c1cccc2ccccc12`, the result in the assay with T-cell [1] and with T-cell [3] was Active. Moreover, the result with T-cell [2] was inactive.
`CCCCCCCCCCCCCCCCCCCCCCCCCC(=O)N[C@@H](CO[C@H]1O[C@H](CO)[C@H](O)[C@H](O)[C@H]1O)[C@H](O)[C@H](O)CCCCCCCCCCCCCC`: the result in the assay with T-cell [1] and with T-cell [3] was Active.
Turning to `CCCCCCCCCCCCCC[C@@H](O)[C@@H](O)[C@H](CO[C@H]1O[C@H](CO)[C@H](O)[C@H](O)[C@H]1O)NS(=O)(=O)c1cccc(C)c1`, the result with T-cell [1] and in the assay with T-cell [3] was Active. Further, in the assay with T-cell [2], the result was inactive.
`CCCCCCCCCCCCCC[C@@H](O)[C@@H](O)[C@H](CC[C@H]1O[C@H](CO)[C@H](O)[C@H](O)[C@H]1O)NS(=O)(=O)c1ccc(C)cc1`: the result with T-cell [1], with T-cell [3] and with T-cell [4] was inactive.
Take `CCCCCCCCCCCCCCCCCCCCCCCC(=O)N[C@@H](CO[C@H]1O[C@H](CO)[C@H](O)[C@H](O)[C@H]1O)[C@H](O)[C@H](O)CCCCC`: the outcome with T-cell [1] and in the assay on T-cell [3] was Active.
As to `CCCCCCCCCCCCCCCCS(=O)(=O)N[C@@H](CO[C@H]1O[C@H](CO)[C@H](O)[C@H](O)[C@H]1O)[C@H](O)[C@H](O)CCCCCCCCCCCCCC`, in the assay with T-cell [2], the result was inactive.
In the case of `CCCCCCCCCCCCCC[C@@H](O)[C@@H](O)[C@H](CO[C@H]1O[C@H](CO)[C@H](O)[C@H](O)[C@H]1O)NC(=O)c1ccc(C)cc1`, in the assay on T-cell [4], the outcome was inactive.
Consider `CCCCCCCCCCCCCC[C@@H](O)[C@@H](O)[C@H](CO[C@H]1O[C@H](CO)[C@H](O)[C@H](O)[C@H]1O)NS(=O)(=O)c1ccc(C)cc1`, for which the result in the assay on T-cell [1] and with T-cell [3] was Active. Besides, in the assay on T-cell [2], the outcome was inactive.
As to `CCCCCCCCCCCCCC[C@@H](O)[C@@H](O)[C@H](CO[C@H]1O[C@H](CO)[C@H](O)[C@H](O)[C@H]1O)NS(=O)(=O)c1ccc(-c2ccccc2)cc1`, the outcome in the assay on T-cell [1] and in the assay with T-cell [3] was Active. For the same compound, the result with T-cell [2] was inactive.
For the compound `CCCCCCCCCCCCCC[C@@H](O)[C@@H](O)[C@H](CO[C@H]1O[C@H](CO)[C@H](O)[C@H](O)[C@H]1O)NS(=O)(=O)c1ccc(NC(C)=O)cc1`, the result in the assay on T-cell [5], with T-cell [6], in the assay with T-cell [1] and in the assay on T-cell [3] was Active. Moreover, in the assay with T-cell [2], the result was inactive.
`CCCCCCCCCCCCCC[C@@H](O)[C@@H](O)[C@H](CO[C@H]1O[C@H](CO)[C@H](O)[C@H](O)[C@H]1O)NS(=O)(=O)c1ccc(OC)cc1`: the outcome with T-cell [1] and in the assay with T-cell [3] was Active. Besides, in the assay with T-cell [2], the outcome was inactive.

The values above are taken from ChEMBL document CHEMBL1144229, “RCAI-17, 22, 24-26, 29, 31, 34-36, 38-40, and 88, the analogs of KRN7000 with a sulfonamide linkage: their synthesis and bioactivity for mouse natural killer T cells to produce Th2-biased cytokines” (Bioorg Med Chem, 2008).
